Results on 14 molecules are retold here after ChEMBL document CHEMBL2434837, “Anticancer evaluation of some newly synthesized N-nicotinonitrile derivative” (Eur J Med Chem, 2013).

In experiment [1] the test system is A549. Nature of the experiment: Cytotoxicity against human A549 cells after 48 hrs by SRB assay. Format: functional, cell-based. A digest of the protocol:
(§1)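 Cells from ATCC, kept in DMEM with 10% heat-inactivated fetal calf serum, penicillin and streptomycin at 37 °C, 5% CO2. Seeded at 10^4 cells/well and left 24 h to attach. Compounds in DMSO (1 mg/ml stock) added at several concentrations, triplicate wells per dose, 48 h exposure. Then fixed, stained 30 min with 0.4% SRB in 1% acetic acid, and dye recovered in Tris-EDTA for absorbance. IC50 derived from surviving fraction versus concentration.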
A general note: Sulforhodamine B stains cellular protein and so reports cell mass.

The subject of experiment [2] is MCF7. Description: Inhibition of uPA protein expression in human MCF7 cells at 0.1 time compound IC50 after 48 hrs by ELISA. Format: functional. A digest of the protocol: (§2)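 Cells exposed 48 h to compound. Culture medium collected and spun at 2000 xg for 10 min to remove debris. Sandwich ELISA for human uPA: sample 2 h, biotinylated anti-uPA 1 h at 25 °C, streptavidin-peroxidase 30 min, chromogen, then stop solution, absorbance read at 450 nm. uPA level expressed as percent change relative to DMSO-treated control cells.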
A general note: In an ELISA, binding on a coated surface is turned into a signal by an enzyme label.

Experiment [3] deals with HepG2. Description: Cytotoxicity against human HepG2 cells after 48 hrs by SRB assay. The format is functional, cell-based. Put shortly:
as §1

Experiment [4] has as its system HepG2. Description: Inhibition of uPA protein expression in human HepG2 cells at 0.1 time compound IC50 after 48 hrs by ELISA. The format is functional. Put shortly:
as §2

Experiment [5] deals with A549. Description: Inhibition of uPA protein expression in human A549 cells at 0.1 time compound IC50 after 48 hrs by ELISA. Format: functional. Put shortly:
as §2

Experiment [6] deals with MCF7. Nature of the experiment: Cytotoxicity against human MCF7 cells after 48 hrs by SRB assay. Format: functional, cell-based. A digest of the protocol: as §1
The mark [7] stands for this setting: Homo sapiens, HepG2, 48 h, read-out: IC50.
Setting [8] is: Homo sapiens, MCF7, 48 h, read-out: IC50.

≈ marks a conversion by molar mass, not a printed value. Calls of active or inactive are those of the source. The rule behind the calls is not given here.

Usually IC50 stands for the concentration needed to halve the response being measured. With `C=CCn1c(-c2ccc(Cl)cc2)cc(-c2ccc(Cl)cc2)c(C#N)c1=O`, the IC50 result in the experiment with A549 [1] (a549) is “Not Active”; in the experiment on HepG2 [3] (setting [7]) it was 20 µg/mL (≈ 52.5 µM); in the experiment on MCF7 [6] (setting [8]), 19 µg/mL (≈ 49.8 µM). The results for the “inhibition (INH)” value in the experiment with MCF7 [2] and in the experiment with HepG2 [4] were 3% and 5%, respectively. Also, the inhibition entry in the experiment on A549 [5] is “inactive”.
`N#Cc1c(-c2ccc(Cl)cc2)cc(-c2ccc(Cl)cc2)n(CC2CO2)c1=O` (stereo not drawn): the half-maximal inhibitory concentration (IC50) entry in the experiment with A549 [1] (a549) was “Not Active”; in the experiment with HepG2 [3] (setting [7]), 6.2 µg/mL (≈ 15.6 µM); in the experiment on MCF7 [6] (setting [8]), 5 µg/mL (≈ 12.6 µM). The “inhibition (INH)” value in the experiment with MCF7 [2] turned out to be 77%; in the experiment with HepG2 [4] it was 63%. Besides, the inhibition result in the experiment with A549 [5] is “inactive”.
`N#Cc1c(-c2ccc(Cl)cc2)cc(-c2ccc(Cl)cc2)n(CC(O)CCl)c1=O` (stereo not drawn): the half-maximal inhibitory concentration (IC50) entry in the experiment with A549 [1] (a549) was “Not Active”; with HepG2 [3] (setting [7]), 4.8 µg/mL (≈ 11.1 µM); in the experiment with MCF7 [6] (setting [8]) it was 4.6 µg/mL (≈ 10.6 µM). The “inhibition (INH)” value in the experiment on MCF7 [2] came out at 82%; in the experiment on HepG2 [4] it was 67%. Moreover, the inhibition entry in the experiment with A549 [5] was “inactive”.
As to `C#CCn1c(-c2ccc(Cl)cc2)cc(-c2ccc(Cl)cc2)c(C#N)c1=O`, the values for the IC50 result with A549 [1] (a549), in the experiment with HepG2 [3] (setting [7]) and with MCF7 [6] (setting [8]) were “Not Active”, 18.3 µg/mL (≈ 48.3 µM) and 16.7 µg/mL (≈ 44 µM), respectively. The “inhibition (INH)” value in the experiment on MCF7 [2] came to 7%; in the experiment on HepG2 [4], 5%. In the experiment on A549 [5], the inhibition result is “inactive”.
On to `N#Cc1c(-c2ccc(Cl)cc2)cc(-c2ccc(Cl)cc2)n([C@@H]2O[C@H](CO)[C@@H](O)[C@H](O)[C@H]2O)c1=O`, for which the IC50 result with A549 [1] (a549) is “Not Active”; with HepG2 [3] (setting [7]), 16.1 µg/mL (≈ 32 µM); with MCF7 [6] (setting [8]) it was 14.2 µg/mL (≈ 28.2 µM). Further, the figures for the “inhibition (INH)” value in the experiment with MCF7 [2] and with HepG2 [4] were 9% and 6%, respectively. Besides, the inhibition result in the experiment with A549 [5] is “inactive”.
As to `CCn1c(-c2ccc(Cl)cc2)cc(-c2ccc(Cl)cc2)c(C#N)c1=O`, the IC50 entry in the experiment with A549 [1] (a549) is “Not Active”; in the experiment with HepG2 [3] (setting [7]), 22.3 µg/mL (≈ 60.4 µM); in the experiment on MCF7 [6] (setting [8]) it was 19.7 µg/mL (≈ 53.4 µM). The “inhibition (INH)” value in the experiment with MCF7 [2] is listed as 3%; with HepG2 [4], 2%. For the same molecule, the inhibition result in the experiment on A549 [5] was “inactive”.
On to `N#Cc1c(-c2ccc(Cl)cc2)cc(-c2ccc(Cl)cc2)[nH]c1=O`, for which the IC50 result in the experiment on A549 [1] (a549), in the experiment on HepG2 [3] (hepg2) and in the experiment with MCF7 [6] (mcf7) was “Not Active” throughout. For the same molecule, the inhibition entry in the experiment on MCF7 [2], with HepG2 [4] and in the experiment on A549 [5] was “inactive” each time.
Regarding `N#CCn1c(-c2ccc(Cl)cc2)cc(-c2ccc(Cl)cc2)c(C#N)c1=O`, the IC50 result in the experiment on A549 [1] (a549), in the experiment on HepG2 [3] (hepg2) and with MCF7 [6] (mcf7) was “Not Active” throughout. The inhibition result in the experiment on MCF7 [2], in the experiment on HepG2 [4] and in the experiment with A549 [5] was “inactive” in each case.
For `N#Cc1c(-c2ccc(Cl)cc2)cc(-c2ccc(Cl)cc2)n(C(=O)c2ccccc2)c1=O`, the IC50 result in the experiment with A549 [1] (a549) is “Not Active”; in the experiment with HepG2 [3] (setting [7]) it was 3.75 µg/mL (≈ 8.42 µM); in the experiment with MCF7 [6] (setting [8]), 2.6 µg/mL (≈ 5.84 µM). Besides, the “inhibition (INH)” value with MCF7 [2] was 90%; in the experiment on HepG2 [4], 87%. The inhibition result in the experiment on A549 [5] was “inactive”.
With `CC(=O)OC[C@H]1O[C@@H](n2c(-c3ccc(Cl)cc3)cc(-c3ccc(Cl)cc3)c(C#N)c2=O)[C@H](OC(C)=O)[C@@H](OC(C)=O)[C@@H]1OC(C)=O`, the IC50 result was “Not Active” in the experiment with A549 [1] (a549), 7.25 µg/mL (≈ 10.8 µM) in the experiment on HepG2 [3] (setting [7]) and 6.3 µg/mL (≈ 9.38 µM) in the experiment on MCF7 [6] (setting [8]). Besides, the entries for the “inhibition (INH)” value with MCF7 [2] and in the experiment with HepG2 [4] were 54% and 48%, respectively. Moreover, the inhibition result with A549 [5] is “inactive”.
Regarding `COc1cccc2c1C(=O)c1c(O)c3c(c(O)c1C2=O)C[C@@](O)(C(=O)CO)C[C@@H]3O[C@H]1C[C@H](N)[C@H](O)[C@H](C)O1` [DOXORUBICIN], the IC50 with A549 [1] (Homo sapiens, A549, 48 h, read-out: IC50) was determined as 4.11 µg/mL (≈ 7.56 µM); with HepG2 [3] (setting [7]) it was 3.9 µg/mL (≈ 7.18 µM). Moreover, the “inhibition (INH)” value in the experiment on MCF7 [2] stood at 91%; with HepG2 [4] it was 88%; in the experiment on A549 [5], 82%.
Turning to `N#Cc1c(-c2ccc(Cl)cc2)cc(-c2ccc(Cl)cc2)n([C@@H]2O[C@H](COC(=O)c3ccccc3)[C@@H](OC(=O)c3ccccc3)[C@H]2OC(=O)c2ccccc2)c1=O`, the IC50 entry in the experiment with A549 [1] (a549) is “Not Active”; with HepG2 [3] (setting [7]), 8 µg/mL (≈ 10.2 µM); in the experiment on MCF7 [6] (setting [8]) it was 5.9 µg/mL (≈ 7.51 µM). Besides, the “inhibition (INH)” value with MCF7 [2] was found to be 66%; in the experiment on HepG2 [4] it was 60%. The inhibition result in the experiment on A549 [5] is “inactive”.
Regarding `N#Cc1c(-c2ccc(Cl)cc2)cc(-c2ccc(Cl)cc2)n([C@@H]2O[C@H](CO)[C@@H](O)[C@H]2O)c1=O`, the IC50 result with A549 [1] (a549) is “Not Active”; in the experiment with HepG2 [3] (setting [7]) it was 6.9 µg/mL (≈ 14.6 µM); in the experiment with MCF7 [6] (setting [8]), 5.7 µg/mL (≈ 12 µM). For the same molecule, the “inhibition (INH)” value with MCF7 [2] was 60%; with HepG2 [4], 56%. Besides, the inhibition entry in the experiment with A549 [5] was “inactive”.
As to `N#Cc1c(-c2ccc(Cl)cc2)cc(-c2ccc(Cl)cc2)n(Cc2ccccc2)c1=O`, the IC50 result is “Not Active” in the experiment with A549 [1] (a549), 4.2 µg/mL (≈ 9.74 µM) in the experiment with HepG2 [3] (setting [7]) and 3.65 µg/mL (≈ 8.46 µM) with MCF7 [6] (setting [8]). For the same molecule, the “inhibition (INH)” value with MCF7 [2] came to 86%; with HepG2 [4] it was 83%. Further, the inhibition result in the experiment with A549 [5] is “inactive”.
